Test results reported in article PMC5083853 (Bioorganic & medicinal chemistry, 2016).

Assays:
M9-ENL1 cells = assay: Cytotoxicity against M9-ENL1 leukemia cells; format: cell-based; settings: for fold lower LC50 of C9 analog vs. C14-functionalized counterpart: 4, 6, 11 compared to 5, 7, 12
[1] = Solubility in buffered solutions at neutral pH; format: physicochemical
[2] = Human umbilical cord blood cell cytotoxicity test; format: cell-based; settings: human, hUBC LC50, human umbilical cord blood cells, cell viability, mean ± SD (n = 3)
Method in brief: (§1)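 Fresh cord blood (within 48 h of collection) was separated on a Ficoll-Paque gradient and cultured without cryopreservation at 37 °C, 5% CO2, in serum-free Iscove's MDM with 20% BIT 9500, LDL and β-mercaptoethanol. Cells got ≥3 doses of test compound from DMSO stock for 24 h, were stained for CD45, CD34 and DAPI, and were analysed by flow cytometry. Viable CD34+CD45dim percentage was compared with vehicle.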

[3] = system: human umbilical cord blood cells (hUBC); assay: Human umbilical cord blood cell cytotoxicity test; format: cell-based; settings: read-out: hUBC LC50; human umbilical cord blood cells, 24 h, cell viability, mean ± SD (n = 3)
Method in brief: as §1

## C=C1C(=O)O[C@H]2[C@H]1CC/C(COC(C(=O)OCCN1CCCC1)c1ccccc1)=C/CC[C@@]1(C)O[C@@H]21 (stereo partly drawn) [Compound 29, 2-(pyrrolidin-1-yl)ethyl 2-(((3aR,5S,9aR,10aS,10bS,E)-6,9a-dimethyl-3-methylene-2-oxo-2,3,3a,4,5,8,9,9a,10a,10b-decahydrooxireno[2′,3′:9,10]cyclodeca[1,2-b]furan-5-yl)oxy)-2-phenylacetate]
M9-ENL1 cells
  fold reduction of activity compared to PTL: 3 to 5 folds
[1]
  solubility in buffered solutions: improved solubility

## C=C1C(=O)O[C@H]2[C@H]1C[C@H](OC(=O)c1cc(-c3ccc(Cl)cc3)on1)/C(C)=C/CC[C@@]1(C)O[C@@H]21 [Compound 11, (3aR,5S,9aR,10aS,10bS,E)-6,9a-dimethyl-3-methylene-2-oxo-2,3,3a,4,5,8,9,9a,10a,10b-decahydrooxireno[2′,3′:9,10] cyclodeca[1,2-b]furan-5-yl 5-(4-chlorophenyl)isoxazole-3-carboxylate]
M9-ENL1 cells
  fold lower LC50 of C9 analog vs. C14-functionalized counterpart: 2- to 3 fold

## C=C1C(=O)O[C@H]2[C@H]1C[C@H](OC(C(=O)OCC)c1ccc(C(F)(F)F)cc1)/C(C)=C/CC[C@@]1(C)O[C@@H]21 (stereo partly drawn) [Compound 22a, ethyl 2-(((3aR,5S,9aR,10aS,10bS,E)-6,9a-dimethyl-3-methylene-2-oxo-2,3,3a,4,5,8,9,9a,10a,10b-decahydrooxireno [2′,3′:9,10]cyclodeca[1,2-b]furan-5-yl)oxy)-2-(4-(trifluoromethyl)phenyl)acetate]
[2]
  CC50 at 24 h: > 5 µM

## C=C1C(=O)O[C@@H]2[C@@H]1CC/C(COC(C(=O)OCC)c1ccc(C(F)(F)F)cc1)=C/CC[C@]1(C)O[C@H]21 (stereo partly drawn) [Compound 23b, ethyl 2-(((3aR,9aR,10aS,10bS,Z)-9a-methyl-3-methylene-2-oxo-2,3,3a,4,5,8,9,9a,10a,10b-decahydrooxireno[2′,3′:9,10]cyclodeca[1,2-b]furan-6-yl)methoxy)-2-(4-(trifluoromethyl)phenyl)acetate]
[3]
  CC50: > 5 µM

## C=C1C(=O)O[C@H]2[C@H]1CC/C(COC(C(=O)OCCN1CCOCC1)c1ccccc1)=C/CC[C@@]1(C)O[C@@H]21 (stereo partly drawn) [Compound 28, 2-morpholinoethyl 2-(((3aR,9aR,10aS,10bS,Z)-9a-methyl-3-methylene-2-oxo-2,3,3a,4,5,8,9,9a,10a,10b-decahydrooxireno [2′,3′:9,10]cyclodeca[1,2-b]furan-6-yl)methoxy)-2-phenylacetate]
M9-ENL1 cells
  fold reduction of activity compared to PTL: 3 to 5 folds
[1]
  solubility in buffered solutions: improved solubility

## C=C1C(=O)O[C@H]2[C@H]1C[C@H](OC(=O)c1ccc3ccccc3c1)/C(C)=C/CC[C@@]1(C)O[C@@H]21 [Compound 4, (3aS,5S,9aR,10aS,10bS,E)-6,9a-dimethyl-3-methylene-2oxo2,3,3a,4,5,8,9,9a,10a,10bdecahydrooxireno[2′,3′:9,10]cycl odeca [1,2-b]furan-5-yl 2-naphthoate]
M9-ENL1 cells
  fold lower LC50 of C9 analog vs. C14-functionalized counterpart: 2- to 3 fold

## C=C1C(=O)O[C@H]2[C@H]1C[C@H](OC(C(=O)OCc1ccccc1)c1ccccc1)/C(C)=C/CC[C@@]1(C)O[C@@H]21 (stereo partly drawn) [Compound 25a, benzyl 2-(((3aR,5S,9aR,10aS,10bS,E)-6,9a-dimethyl-3-methylene-2-oxo-2,3,3a,4,5,8,9,9a,10a,10b-decahydrooxireno [2′,3′:9,10]cyclodeca[1,2-b]furan-5-yl)oxy)-2-phenylacetate]
[2]
  CC50 at 24 h: > 5 µM

## C=C1C(=O)O[C@H]2[C@H]1CC/C(COCc1ccccc1)=C/CC[C@@]1(C)O[C@@H]21 [Compound 14, (3aR,9aR,10aS,10bS,Z)-6-((benzyloxy)methyl)-9a-methyl-3-methylene-3a,4,5,8,9,9a,10a,10b-octahydrooxireno[2′,3′:9,10] cyclodeca[1,2-b]furan-2(3H)-one]
M9-ENL1 cells
  fold lower cytotoxicity compared to C14-benzoylated counterpart: 2 fold

## C=C1C(=O)O[C@H]2[C@H]1C[C@H](OC(C(=O)OCCN1CCOCC1)c1ccccc1)/C(C)=C/CC[C@@]1(C)O[C@@H]21 (stereo partly drawn) [Compound 27, 2-morpholinoethyl2-(((3aR,5S,9aR,10aS,10bS,E)-6,9a-dimethyl-3-methylene-2-oxo-2,3,3a,4,5,8,9,9a,10a,10b-decahydrooxireno[2′,3′:9,10]cyclodeca[1,2-b]furan-5-yl)oxy)-2-phenyl acetate]
M9-ENL1 cells
  fold reduction of activity compared to PTL: 3 to 5 folds
[1]
  solubility in buffered solutions: improved solubility

## C=C1C(=O)O[C@H]2[C@H]1C[C@H](OC(C(=O)OCC)c1ccccc1C(F)(F)F)/C(C)=C/CC[C@@]1(C)O[C@@H]21 (stereo partly drawn) [Compound 20, ethyl2-(((3aR,5S,9aR,10aS,10bS,E)-6,9a-dimethyl-3-methylene-2-oxo-2,3,3a,4,5,8,9,9a,10a,10b-decahydrooxireno [2′,3′:9,10]cyclodeca[1,2-b]furan-5-yl)oxy)-2-(2-(trifluoromethyl)phenyl)acetate]
M9-ENL1 cells
  fold lower LC50 than the phenyl-containing counterparts (18, 19): 2- to 3 fold

## C=C1C(=O)O[C@H]2[C@H]1C[C@H](OC(C(=O)OCc1ccccc1)c1ccccc1)/C(C)=C/CC[C@@]1(C)O[C@@H]21 (stereo partly drawn) [Compound 25b, benzyl 2-(((3aR,5S,9aR,10aS,10bS,E)-6,9a-dimethyl-3-methylene-2-oxo-2,3,3a,4,5,8,9,9a,10a,10b-decahydrooxireno [2′,3′:9,10]cyclodeca[1,2-b]furan-5-yl)oxy)-2-phenylacetate]
[3]
  CC50: > 5 µM

## C=C1C(=O)O[C@H]2[C@H]1CC/C(C)=C/CC[C@@]1(C)O[C@@H]21 [PTL, parthenolide, reference compound]
[2]
  CC50 at 24 h: > 20 µM

## C=C1C(=O)O[C@H]2[C@H]1C[C@H](OC(C(=O)OCC)c1ccc(C(F)(F)F)cc1)/C(C)=C/CC[C@@]1(C)O[C@@H]21 (stereo partly drawn) [Compound 22, ethyl 2-(((3aR,5S,9aR,10aS,10bS,E)-6,9a-dimethyl-3-methylene-2-oxo-2,3,3a,4,5,8,9,9a,10a,10b-decahydrooxireno [2′,3′:9,10]cyclodeca[1,2-b]furan-5-yl)oxy)-2-(4-(trifluoromethyl)phenyl)acetate]
M9-ENL1 cells
  fold lower LC50 than the phenyl-containing counterparts (18, 19): 2- to 3 fold

## C=C1C(=O)O[C@@H]2[C@@H]1CC/C(COC(C(=O)OCC)c1ccc(C(F)(F)F)cc1)=C/CC[C@]1(C)O[C@H]21 (stereo partly drawn) [Compound 23, ethyl 2-(((3aR,9aR,10aS,10bS,Z)-9a-methyl-3-methylene-2-oxo-2,3,3a,4,5,8,9,9a,10a,10b-decahydrooxireno[2′,3′:9,10]cyclodeca[1,2-b]furan-6-yl)methoxy)-2-(4-(trifluoromethyl)phenyl)acetate]
M9-ENL1 cells
  fold lower LC50 than the phenyl-containing counterparts (18, 19): 2- to 3 fold

## C=C1C(=O)O[C@H]2[C@H]1CC/C(COC(C(=O)OCC)c1ccccc1C(F)(F)F)=C/CC[C@@]1(C)O[C@@H]21 (stereo partly drawn) [Compound 21, ethyl2-(((3aR,9aR,10aS,10bS,Z)-9a-methyl-3-methylene-2-oxo-2,3,3a,4,5,8,9,9a,10a,10b-decahydrooxireno[2′,3′:9,10]cyclodeca[1,2-b]furan-6-yl)methoxy)-2-(2-(trifluoromethyl)phenyl)acetate]
M9-ENL1 cells
  fold lower LC50 than the phenyl-containing counterparts (18, 19): 2- to 3 fold

## C=C1C(=O)O[C@H]2[C@H]1C[C@H](OC(=O)c1cn(C)c3ccccc13)/C(C)=C/CC[C@@]1(C)O[C@@H]21 [Compound 6, (3aS,5S,9aR,10aS,10bS,E)-6,9a-dimethyl-3-methylene-2-oxo-2,3,3a,4,5,8,9,9a,10a,10b decahydrooxireno [2′,3′:9,10] cyclodeca[1,2-b]furan-5-yl 1-methyl-1H-indole-3-carboxylate]
M9-ENL1 cells
  fold lower LC50 of C9 analog vs. C14-functionalized counterpart: 2- to 3 fold
